From ChEMBL document CHEMBL1156715, “Synthesis of new 3-pyridinecarboxylates of potential vasodilation properties” (Eur J Med Chem, 2008)

tested on: Aorta; assay: Vasodilation activity in Wistar rat thoracic aorta assessed as reduction of norepinephrine hydrochloride-induced contracture after 2 hrs; format: functional, tissue-based
In short: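 Endothelium-denuded aortic preparations (functional endothelium removed, confirmed by <10% acetylcholine relaxation of pre-contracted aorta) equilibrated 2 h under 2 g resting tension. Contraction to norepinephrine hydrochloride (3 × 10^-7 to 3 × 10^-3 M) recorded isometrically before and after increasing test concentrations. DMSO stock 50 mg/ml; DMSO-only controls. IC50 = concentration giving 50% reduction of maximal norepinephrine contracture.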

IC50 [µM] | SMILES
340 | CCOC(=O)c1c(-c2ccc(C)cc2)cc(-c2ccccc2)nc1N1CCOCC1
175 | CCOC(=O)c1c(-c2ccc(C)cc2)cc(-c2ccccc2)nc1N1CCCCC1
229 | CCOC(=O)c1c(-c2ccc(C)cc2)cc(-c2ccccc2)nc1N1CCN(c2nc(-c3ccccc3)cc(-c3ccc(C)cc3)c2C(=O)OCC)CC1
266 | CCOC(=O)c1c(-c2ccc(C)cc2)cc(-c2ccccc2)nc1Nc1ccc(Cl)cc1
233 | CCOC(=O)c1c(-c2ccc(C)cc2)cc(-c2ccccc2)nc1Nc1ccc(OC)cc1
367 | CCOC(=O)c1c(-c2ccc(F)cc2)cc(-c2ccccc2)nc1Nc1ccccc1

Continued, molecule first:

SMILES | IC50 [µM]
CCOC(=O)c1c(-c2ccc(F)cc2)cc(-c2ccccc2)nc1N | 335
CCOC(=O)c1c(-c2ccc(F)cc2)cc(-c2ccccc2)nc1Nc1ccc(Cl)cc1 | 715
CCOC(=O)c1c(-c2ccc(F)cc2)cc(-c2ccccc2)nc1N1CCOCC1 | 146
CCOC(=O)c1c(-c2ccc(F)cc2)cc(-c2ccccc2)nc1Nc1ccc(OC)cc1 | 254
CCOC(=O)c1c(-c2ccc(C)cc2)cc(-c2ccccc2)nc1N | 327
CCOC(=O)c1c(-c2ccc(F)cc2)cc(-c2ccccc2)nc1N1CCCCC1 | 346
